Legend:
Mus musculus [1] = test: Total AUC in mouse at 2 mg/kg, iv and 10 mg/kg, po; assay type: ADME, organism-based; settings: in vivo
[2] = Volume of distribution at steady state in mouse at 2 mg/kg, iv and 10 mg/kg, po; assay type: ADME, organism-based; settings: in vivo, read-out: Vdss
Blood [3] = test: Antiinflammatory activity in human whole blood assessed as inhibition of LPS-induced TNFalpha release treated for 5 mins before LPS challenge measured after 6 hrs by ELISA; assay type: functional, tissue-based
[4] = Half life in mouse at 2 mg/kg, iv and 10 mg/kg, po; assay type: ADME, organism-based; settings: in vivo
[5] = Tmax in mouse at 2 mg/kg, iv and 10 mg/kg, po; assay type: ADME, organism-based; settings: in vivo
Mus musculus [6] = test: Antiinflammatory activity in BALB/c mouse assessed as inhibition of LPS-induced TNFalpha release at 100 mg/kg, po administered for 5 hrs before LPS challenge measured after 6.5 hrs post dose by ELISA; assay type: functional
Summary of the method: (§1)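 BALB/c female mice, 6–8 weeks old, n = 7–8 per treatment. Compounds given by oral gavage at 30 and 100 mg/kg in PEG400/HCl/Tween80/water; controls received vehicle alone. Five hours later, E. coli O111:B4 LPS 50 µg/kg ip. Serum collected 90 min after LPS, TNF-α measured by ELISA. Drug exposure sampled 6.5 h post-dose. Mean ± standard error.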

[7] = biological target: T1, Cyclin-G-associated kinase (Homo sapiens) (UniProt O14976); test: Residual activity at GAK at 10 uM relative to control
T1 sequence (whole entry): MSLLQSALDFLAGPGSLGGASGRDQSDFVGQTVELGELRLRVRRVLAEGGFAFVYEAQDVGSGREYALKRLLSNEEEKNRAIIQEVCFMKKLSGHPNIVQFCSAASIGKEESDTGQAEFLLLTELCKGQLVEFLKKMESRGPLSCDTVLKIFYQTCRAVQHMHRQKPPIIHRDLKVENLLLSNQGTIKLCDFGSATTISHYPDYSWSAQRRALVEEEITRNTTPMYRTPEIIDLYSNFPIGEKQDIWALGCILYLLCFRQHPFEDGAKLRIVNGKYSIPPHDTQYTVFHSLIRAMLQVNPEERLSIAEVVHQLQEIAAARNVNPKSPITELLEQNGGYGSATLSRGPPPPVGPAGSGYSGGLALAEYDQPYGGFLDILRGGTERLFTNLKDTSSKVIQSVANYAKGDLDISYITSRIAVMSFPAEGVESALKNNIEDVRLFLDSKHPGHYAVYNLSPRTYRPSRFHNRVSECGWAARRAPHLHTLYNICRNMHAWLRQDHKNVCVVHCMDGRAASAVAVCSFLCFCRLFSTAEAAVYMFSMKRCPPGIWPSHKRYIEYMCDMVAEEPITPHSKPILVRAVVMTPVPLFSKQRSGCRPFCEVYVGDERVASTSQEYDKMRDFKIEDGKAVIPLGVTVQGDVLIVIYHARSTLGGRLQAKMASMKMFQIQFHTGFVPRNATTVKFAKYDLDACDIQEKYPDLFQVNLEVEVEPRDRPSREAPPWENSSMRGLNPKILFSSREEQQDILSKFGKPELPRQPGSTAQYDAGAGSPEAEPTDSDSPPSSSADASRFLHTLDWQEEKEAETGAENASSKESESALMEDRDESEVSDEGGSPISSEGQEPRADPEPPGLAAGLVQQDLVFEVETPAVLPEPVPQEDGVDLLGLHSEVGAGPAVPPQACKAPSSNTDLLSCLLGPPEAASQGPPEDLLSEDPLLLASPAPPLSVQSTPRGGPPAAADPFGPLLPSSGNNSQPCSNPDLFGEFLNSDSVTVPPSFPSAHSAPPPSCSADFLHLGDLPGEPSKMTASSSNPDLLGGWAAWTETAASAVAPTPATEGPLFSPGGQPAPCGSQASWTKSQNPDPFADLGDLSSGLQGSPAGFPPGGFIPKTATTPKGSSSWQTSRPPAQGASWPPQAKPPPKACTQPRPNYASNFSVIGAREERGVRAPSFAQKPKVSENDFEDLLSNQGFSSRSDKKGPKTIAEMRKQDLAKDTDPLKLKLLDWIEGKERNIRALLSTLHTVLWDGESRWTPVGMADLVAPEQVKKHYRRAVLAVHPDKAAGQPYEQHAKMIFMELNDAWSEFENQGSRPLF

[8] = Oral bioavailability in mouse at 10 mg/kg; assay type: ADME, organism-based; settings: in vivo
Blood [9] = test: Antiinflammatory activity in mouse whole blood assessed as inhibition of LPS-induced TNFalpha release treated for 5 mins before LPS challenge measured after 6 hrs by ELISA; assay type: functional, tissue-based
PBMC = test: Antiinflammatory activity in human PBMC assessed as inhibition of LPS-induced TNFalpha release treated for 5 mins before LPS challenge measured after 6 hrs by ELISA; assay type: functional, cell-based
Summary of the method: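 PBMCs purified from heparinized healthy-volunteer blood by Ficoll-Hypaque gradient and suspended at 5 × 10⁶/mL in RPMI with 10% FBS. Cells preincubated with compound (0.2% DMSO) for 5 min at room temperature. LPS added from a 200 ng/mL stock, then 6 h at 37 °C. Medium TNF-α measured by ELISA. IC50 by linear regression.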

[10] = Cmax in rat at 2 mg/kg, iv and 10 mg/kg, po; assay type: ADME, organism-based; settings: in vivo
Mus musculus [11] = test: Antiinflammatory activity in po dosed BALB/c mouse assessed as inhibition of LPS-induced TNFalpha release administered for 5 hrs before LPS challenge measured after 6.5 hrs post dose by ELISA; assay type: functional, organism-based; summary of the method: as §1
[12] = Clearance in mouse at 2 mg/kg, iv and 10 mg/kg, po; assay type: ADME, organism-based; settings: in vivo
[13] = Half life in rat at 2 mg/kg, iv and 10 mg/kg, po; assay type: ADME, organism-based; settings: in vivo
[14] = Volume of distribution at steady state in dog at 2 mg/kg, iv; assay type: ADME, organism-based, Canis lupus familiaris; parameters: dose 2 mg/kg, route intravenous; settings: in vivo, read-out: Vdss
Summary of the method: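 Dog pharmacokinetics, iv dosing only, in vehicle PEG400:water 80:20.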

Work on `CCNc1nc2sc(-c3cccc([C@H](C)NC(C)=O)c3)nc2c2c1ncn2C` yielded an AUC (Mus musculus [1]) of 3000 nM, a Vd [2] of 1.5 L/kg and an IC50 (Blood [3]) of 2 µM. The half-life [4] was 114 min, the Tmax [5] was 30 min and the inhibition in vivo at 100 mg/kg (Mus musculus [6]) was 75%. It also gave a residual activity [7] of under 10%, a bioavailability [8] of 57% and an IC50 (Blood [9]) of 1 µM. The IC50 (PBMC) was 0.22 µM, the Cmax [10] was 1650 nM and the inhibition (Mus musculus [11]) was “Dose-dependent effect”. The clearance [12] was 62 mL/min/kg, the half-life [13] was 36 min and the Vd [14] was 3.1 L/kg.

Reference: ChEMBL document CHEMBL1641407, “Imidazo[4,5-d]thiazolo[5,4-b]pyridine based inhibitors of IKK2: synthesis, SAR, PK/PD and activity in a preclinical model of rheumatoid arthritis” (Bioorg Med Chem Lett, 2011)
